System: MS2 coat protein
Test: apparent Kd, MS2 coat protein; higher = weaker binding; RNA-MaP array; FMN 200 µM where present
Summary of the method: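 The apparent Kd is the median of filtered binding-curve fits, one per cluster, to green signal normalised to red-channel RNA signal and control-cluster median Fmax. The clusters were on Illumina sequencing chips, and stalled E. coli RNA polymerase had transcribed the designs on them. Titration used SNAP-549-labelled MS2 coat protein from 0.7 or 1.5 nM, doubling to 3 µM, without and then with constant ligand, in 100 mM Tris-HCl pH 7.5, 80 mM KCl, 4 mM MgCl2, BSA, DTT, yeast tRNA and Tween-20.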

[1] = designed as: OFF switch for flavin mononucleotide, no ligand
[2] = ligand present: flavin mononucleotide, designed as: OFF switch for flavin mononucleotide
[3] = designed as: ON switch for flavin mononucleotide, no ligand
[4] = ligand present: flavin mononucleotide, designed as: ON switch for flavin mononucleotide

| Sequence | apparent Kd [1] | apparent Kd [2] | apparent Kd [3] | apparent Kd [4] |
| --- | --- | --- | --- | --- |
| UGUCGGAGCAGAGGAUAUACAUGAGGAUCACCCAUGUAAUAAAGUGAAGCCUGGAAACAGGCAAUGUAGAAGGCUGCUCCGAUA | 0.012 µM | 0.0886 µM |  |  |
| UGUCGGAGCAGAGGAUAUACAUGAGGAUCACCCAUGUAAUAAAUCCAAGCCUGGAAACAGGCAAUGUAGAAGGCUGCUCCGACA | 0.0168 µM | 0.0802 µM |  |  |
| UGUCGGAGCAGAGGAUAUUACAUGAGGAUCACCCAUGUAUGAACCAAUAGCUAGAAACAGCAAUGUAAGAAGGCUGCUCCGACA | 0.00897 µM | 0.113 µM |  |  |
| UGUCGGAGCAGAGGAUAUUACAUGAGGAUCACCCAUGUAUGAACCAAUAGCUGCAAACAGCAAUGUAAGAAGGCUGCUCCGACA | 0.0124 µM | 0.162 µM |  |  |
| UGUCGGAGCAGAGGAUAUUACAUGAGGAUCACCCAUGUAUGAACCAAUAGCUGGAAACCGCAAUGUAAGAAGGCUGCUCCGACA | 0.104 µM | 0.374 µM |  |  |
| UGUCGGAGCAGAGGAUAUUACAUGAGGAUCACCCAUGUAUGAACCAAUAGCUUGAAACAGCAAUGUAAGAAGGCUGCUCCGACA | 0.00766 µM | 0.0842 µM |  |  |
| UGUCGGAGCAGAGGAUAUUACAUGAGGAUCACCCAUGUGUGAACCAAUAGCUGGAAACAGCAAUGUAAGAAGGCUGCUCCGACA | 0.0584 µM | 0.0292 µM |  |  |
| UGUCUGAUCUAAUAACAUGAGGAUCACCCAUGUGUUCACAACUAGGAUAUCGAUUGUUAAGAAAUCGAGAAGGAGUAUACAUUA | 0.0448 µM | 0.0508 µM |  |  |
| UGUGCCGGAUCAGGAUAUCCACAGCGGCAAUCACAUGAGGAUCACCCAUGUGGAGAAGGGAUUCGCGAAUUAAUAUCUCGAUAA | 0.0335 µM | 0.0566 µM |  |  |
| UGUGCCUCGAGAGGAUAUAACAUGAGGAUCACCCAUGUAACAGAGGUGGAAACACCUCUGAAAUGUUAGAAGGCUCGAGGCACA | 0.0466 µM | 0.057 µM |  |  |
| UGUGCGUAUGUGAGGAUAUGCUGGUCCUUGGCUCGGCAGAAGGCACAUGAGGAUCACCCAUGUGGUGUCGUACG | 0.0755 µM | 0.199 µM |  |  |
| UGUGUCUGUAGAGGAUAUCCGGGCGUUCGGCUAGGAGAAGGCUGCAACACAUGAGGAUCACCCAUGUAGGUUGUGUCUCUCUAC | 0.00505 µM | 0.00848 µM |  |  |
| UGUGUGAGACAGGAUAUGCCAGAUGUAUUACUGGUAGAAGGGUCUACAUGAGGAUCACCCAUGUGGCCGGCCGG | 0.0271 µM | 0.0618 µM |  |  |
| UGUGUGUGGGCAGGAUAUACAUGAAUAUAUAUGAUGUAGUAUGAUGUAACAUGAGGAUCACCCAUGUAGAAGGGCCGGUGUAUG | 0.122 µM | 0.14 µM |  |  |
| UGUUAUAGAGGAUAUGCGUGAAUAUAGAUUCAUGGAAAUUUACAUGAGGAUCACCCAUGUAGAAGGCUGUGAUU | 0.0144 µM | 0.0153 µM |  |  |
| UGUUCUAUGUAGAAGGCCCAUAUCUGUUCUUAGGGAGGAUAUACAUGAGGAUCACCCAUGUGUAGAGCUGGUGGACUGGUCAGC | 0.0154 µM | 0.0355 µM |  |  |
| UGUUGGAGCGAGAAGGGACGAUGGGAAGCUGUAAGCUGGCACUGUAGACAUGAGGAUCACCCAUGUCAGGAUAUUGCCGAACUA | 0.00598 µM | 0.0102 µM |  |  |
| UGUUGUAUUACAGGAUAUCUAGUAUAUUUAUUUAGAGAAGGGUAUUCACAUGAGGAUCACCCAUGUAUAUACGAGGAAGUUGUG |  |  | 0.0411 µM | 0.0402 µM |
| UGUUGUAUUACAGGAUAUCUAGUAUUUUUACUUAGAGAAGGGUAUUCACAUGAGGAUCACCCAUGUAUAUACGAGGAAGUUGUG |  |  | 0.0288 µM | 0.0298 µM |
| UGUUGUAUUACAGGAUAUCUAUGAUUUUUUUUUAGAGAAGGGUAUUCACAUGAGGAUCACCCAUGUAUAUACGAGGAAGUUGUG |  |  | 0.0514 µM | 0.062 µM |
| UGUUGUAUUACAGGAUAUCUAUGGUUUUUAUUUAGAGAAGGGUAUUCACAUGAGGAUCACCCAUGUAUAUACGAGGAAGUUGUG |  |  | 0.0575 µM | 0.0637 µM |
| UGUUGUAUUACAGGAUAUCUAUGUUUUUUAUUUAGAGAAGGGUAUUCACAUGAGGAUCACCCAUGUAUAUACGAGGAAGUUGUG |  |  | 0.049 µM | 0.049 µM |
| UGUUGUAUUACAGGAUAUCUAUUAUAUUUAUUUAGAGAAGGGUAUUCACAUGAGGAUCACCCAUGUAUAUACGAGGAAGUUGUG |  |  | 0.0496 µM | 0.0551 µM |
| UGUUGUAUUACAGGAUAUCUAUUAUUUAUAUUUAGAGAAGGGUAUUCACAUGAGGAUCACCCAUGUAUAUACGAGGAAGUUGUG |  |  | 0.0522 µM | 0.054 µM |
| UGUUGUAUUACAGGAUAUCUAUUAUUUUUAUGUAGAGAAGGGUAUUCACAUGAGGAUCACCCAUGUAUAUACGAGGAAGUUGUG |  |  | 0.0441 µM | 0.0455 µM |
| UGUUGUUCAGGAUAUGGUGUGUUAUACAUGAGGAUCACCCAUGUGGGUCCUGGUUUGGCCUCAGAAGGGAAUGUUG | 0.75 µM | 0.537 µM |  |  |
| UUAAACGGAGGAUAUACAUUUUUUUUAUUAUCCUCAUUAAAACAUGAGGAUCACCCAUGUAGAAGGCCGAAAUU | 0.0796 µM | 0.292 µM |  |  |
| UUAAAUCAUGUAGGAUAUCCGAUGCGAAGCGUUGGAGAAGGACAUGAGGAUCACCCAUGUUCUAGCGUCUGAGUACAGAUGCAA | 0.0306 µM | 0.14 µM |  |  |

| Sequence | apparent Kd [1] | apparent Kd [2] | apparent Kd [3] | apparent Kd [4] |
| --- | --- | --- | --- | --- |
| UUAAAUCAUGUAGGAUAUGCAUGGCGAAGCUACGCAGAAGGACAUGAGGAUCACCCAUGUGCUAGCGACAGAGAACUGUUGCAA | 0.0569 µM | 0.311 µM |  |  |
| UUAAAUCAUGUAGGAUAUGCAUGGCGAAGCUACGCAGAAGGACAUGAGGAUCACCCAUGUGCUAGCUACCGAGUUCGGUGGCAA | 0.0713 µM | 0.283 µM |  |  |
| UUAAAUCAUGUAGGAUAUGCAUGGCGAAGCUACGCAGAAGGACAUGAGGAUCACCCAUGUUAGAGCUACCGAGUUCGGUGGCAA | 0.112 µM | 0.21 µM |  |  |
| UUAAAUCAUGUAGGAUAUGCAUGGCGAAGCUACGCAGAAGGACAUGAGGAUCACCCAUGUUCUAGCGUCUCAGUAGAGAUGCAA | 0.0184 µM | 0.0633 µM |  |  |
| UUAACAUGAGGAUCACCCAUGUAUAGAUUGUUUAUUAGAAGUGAGGAUAUAUAUAAAAUUAGGUAGUAGAAGGCACUGGGUUUU |  |  | 0.0305 µM | 0.0319 µM |
| UUAAUAAUACAAGGAUAUCAAUUGUUCUUAAGACAUACAUGAGGAUCACCCAUGUUAAUAUAUGUUGAGAAGGUGUAUUUUCAG |  |  | 0.0357 µM | 0.0267 µM |
| UUAAUAGUAGGAUAUACAUGAGGAUCACCCAUGUAGCAACUACACAAAGGAACCUGAUGUAGAAGGACUCCCAA | 0.0144 µM | 0.0145 µM |  |  |
| UUAAUGUCAGGAUAUCUUAGGUGGGUGCGAAGAUUCAUUUUGGAGAAGGGACAUGAGGAUCACCCAUGUACCUU | 0.0187 µM | 0.0195 µM |  |  |
| UUAAUGUGAGGAUAUCAGGUGUGCUAGCGUACUGGUACAUCUGAGAAGGCACAUGAGGAUCACCCAUGUUCCUU | 0.0164 µM | 0.0553 µM |  |  |
| UUAAUUAACAAGAAGGCAUACAUGAGGAUCACCCAUGUUGUACAUGGAUAAUGAGGAUAUUGCUAAUAAUUAUUUUUCUUAAUU | 0.0476 µM | 0.0355 µM |  |  |
| UUAAUUAAUUAAUUCGUCAAUUACAUGAGGAUCACCCAUGUAUAGGAUAUGCAGUGGAAUACACUGCAGAAGGAUACAAAGACG | 0.0183 µM | 0.0214 µM |  |  |
| UUAAUUAAUUAAUUGCAGAAUUACAUGAGGAUCACCCAUGUAUAGGAUAUCGUCAGGAAUACUGACGAGAAGGAUACAAACUGC | 0.0179 µM | 0.0207 µM |  |  |
| UUACAGUGCGGGUAGGAUAUGUAGGGUGGUACAUGAGGAUCACCCAUGUAUCCACCCUUCUACCGGCAGAAGGGCCUGUCACUGC |  |  | 0.017 µM | 0.0135 µM |
| UUACCUCAUGAGAAGGACAUGAGGAUCACCCAUGUAGGAUAUCGUGGAAGACUGGUAUUGAAUCUUCGGAUUCAAUACCUGUCU |  |  | 0.317 µM | 0.0157 µM |
| UUACGUCCCGUUUACAUGAGGAUCACCCAUGUCGAAAGACAUGAGGAUAUGCUACCUAAUUGGUAGCAGAAGGCAUGGACGUCG |  |  | 0.306 µM | 0.312 µM |
| UUACUACAUGAGGAUCACCCAUGUCAGGAUAUUGUCUAUACCUUGGAAUACGUGUCGACAAGAAGGGACUAUAU | 0.0211 µM | 0.024 µM |  |  |
| UUACUACAUGAGGAUCACCCAUGUCAGGAUAUUGUCUAUACUUUGGAAUAUGUGUCGAUAAGAAGGGACUAUAU | 0.0189 µM | 0.0215 µM |  |  |
| UUACUAUUGGAGAAGGCUCGAUAAUAUAUAAUGGGAGGAUAUCCAACAUGAGGAUCACCCAUGUUUCACCCAUAUGAGGAUCAC | 0.0126 µM | 0.0132 µM |  |  |
| UUACUCAUGUAAGGAUAUGCAGCCGAAACGGCUGCAGAAGGUACUAAAAUACAUGAGGAUCACCCAUGUCUUUUUAAUAUAGAC |  |  | 0.151 µM | 0.0801 µM |
| UUACUCAUGUAAGGAUAUGCAGCUGAAACGGCUGCAGAAGGUACUAUAAUACAUGAGGAUCACCCAUGUAAAAUAAAUAAAGUU |  |  | 0.0241 µM | 0.0146 µM |
| UUAGCGCGAGGAUAUGCGGUUUGUGCUUUGGGCCCUGGCGUACAUGAGGAUCACCCAUGUAGAAGGCGUGUUGU | 0.0247 µM | 0.0248 µM |  |  |
| UUAUAAAGUGUGAGGAUAUGCUGGUCGAUAGAUCAGCAGAAGGCACAUGAGGAUCACCCAUGUAAUAUAUUUUA | 0.0521 µM | 0.222 µM |  |  |
| UUAUACUGAGAGAAGGUUCAAACUACAUAUUGCAUACAUGAGGAUCACCCAUGUUGGUGAAUAAGAAAGGAUAUUUUACUGUAU | 0.0392 µM | 0.0279 µM |  |  |
| UUAUCUAUGUAAGGAUAUAGAUGAUAUACGCAUCCGACAUGAGGAUCACCCAUGUUAUAUUUUGUCUAGAAGGUACAUUGUCGG |  |  | 0.204 µM | 0.179 µM |
| UUAUCUCAUGAGAAGGACAUGAGGAUCACCCAUGUAGGAUAUCAUGGGUCAGUGGAAUUGAAUCUUCGGAUUCAAUUACUCUAC |  |  | 0.0606 µM | 0.0115 µM |
| UUAUGACCGUAAAUAAGGUUGUCGAAGGAUAUUACAGGAGUACGAUCACAUGAGGAUCACCCAUGUAAGAAGGUCGAUACGCUG | 0.017 µM | 0.0764 µM |  |  |
| UUAUUAAGUGUGAGGAUAUGCUGGUCCUUGGAUCAGCAGAAGGCACAUGAGGAUCACCCAUGUACAUUAUUUUA | 0.035 µM | 0.247 µM |  |  |

Reference: the EternaBench riboswitch data
